Bioassay records (PubChem)
KCNQ1 inh – human KCNQ1 channel inhibition; CHO-K1 KCNQ1, FluxOR thallium flux fluorescence; active compounds read high; B-score at 10 µM; 310,000 compounds, 1.3% hits; P51787;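 active = compounds whose thallium flux B-score, printed positive for inhibition, exceeds three library SD while starting fluorescence stays within three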;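 also: channel opened by potassium depolarization with thallium stimulus after 20 min compound exposure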
KCNK3 block – human KCNK3 channel inhibition, primary screen | B-score at 10 µM | CHO-KCNK3 thallium flux, FluxOR fluorescence; active compounds read low | O14649 | 340,000 compounds, 0.84% hits;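 active = B-score under library mean minus 4 SD, starting fluorescence ratio at most library mean plus 5 SD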;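 also: more negative B-score means stronger inhibition of thallium flux through KCNK3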
hERG protect – hERG (human) protection from proarrhythmic block; activation (rescue from dofetilide block), less the hit threshold, % at 10 µM; CHO-hERG, FluxOR thallium flux, dofetilide IC70 present; Q12809; AID 1511; 310,000 compounds, 0.51% hits;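 active = activation above the mean of controls blocked by dofetilide plus 5 SD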;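 also: thallium influx through hERG after potassium depolarization seen as dye fluorescence rise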
Kir21 inh – Kir2.1 (mouse) channel inhibition. P35561. HEK293-Kir2.1, FluxOR thallium flux fluorescence; active compounds read low. B-score at 10 µM. 310,000 compounds, 0.85% hits. AID 1672;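 active = fluorescence ratio B-score at or below minus 3 SD of library scores, with starting-brightness B-score within 2 SD, cut at about -4.2 in these data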;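 also: channel flux triggered by added potassium and thallium sulfate stimulus; B-score of peak minus minimum fluorescence over baseline after thallium stimulus; more negative B-score means stronger Kir2.1 block with less thallium influx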
Target sequence (P35561 whole entry, looked up): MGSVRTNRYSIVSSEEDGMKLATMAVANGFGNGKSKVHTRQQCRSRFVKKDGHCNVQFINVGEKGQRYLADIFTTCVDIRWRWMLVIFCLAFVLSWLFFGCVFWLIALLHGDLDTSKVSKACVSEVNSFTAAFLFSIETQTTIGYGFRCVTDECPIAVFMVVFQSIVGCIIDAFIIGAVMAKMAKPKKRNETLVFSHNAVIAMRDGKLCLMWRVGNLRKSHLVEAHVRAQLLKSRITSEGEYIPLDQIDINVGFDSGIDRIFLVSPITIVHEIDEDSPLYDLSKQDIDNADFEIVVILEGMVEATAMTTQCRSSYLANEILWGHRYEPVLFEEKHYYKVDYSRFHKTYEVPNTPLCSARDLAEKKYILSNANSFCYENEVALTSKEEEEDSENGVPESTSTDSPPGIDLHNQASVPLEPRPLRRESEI
KCNK9 inh – blocks the human KCNK9 two-pore domain potassium channel | Q9NPC2 | HEK293 KCNK9, FluxOR thallium flux fluorescence; active compounds read low | B-score at 10 µM | 310,000 compounds, 1.2% hits | AID 488922;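 active = ratio B-score over 3 SD below the library mean, with starting fluorescence within 5 SD of its mean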;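 also: negative B-score means less thallium flux so channel inhibition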
KCNQ1 pot – human KCNQ1 channel potentiation or activation; CHO-K1 KCNQ1, thallium flux FluxOR fluorescence; active compounds read high; 310,000 compounds, 0.35% hits; B-score at 10 µM; AID 2648;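 active = fluorescence ratio B-score, a plate-corrected score, at least three library SD, with initial intensity B-score within 5 SD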
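Assay system: CHO-K1 cells stably expressing KCNQ1. Medium: assay buffer for compound exposure, DMSO matched across wells. Timing: 37 °C overnight plating, 90-min dark dye load, 20-min compound pretreatment. Signal: kinetic FluxOR fluorescence, 10 s baseline plus 110 s post-stimulus.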
The depositor's hits bear a star. An excerpt weighted towards active compounds, which were near 3.8% of everything screened.

What do the screens show for `O=C(O)c1ccc(-c2nc(-c3ccc(Cl)cc3)cs2)cc1`?
KCNQ1 inh: inactive; KCNK3 block: inactive; hERG protect: -8; Kir21 inh: 1.1; KCNK9 inh: inactive; KCNQ1 pot: inactive

What do the screens show for `CCOP(=O)(OCC)c1nc(-c2ccccc2)oc1NCc1ccccc1`?
KCNQ1 inh: inactive; KCNK3 block: inactive; hERG protect: -19; Kir21 inh: -1.5; KCNK9 inh: inactive; KCNQ1 pot: inactive

Results for Cc1ccc(S(=O)(=O)NCC(=O)N(CC(=O)NCC2CCCO2)CC2CCCO2)cc1 (stereo not drawn) ?
KCNQ1 inh: inactive; KCNK3 block: inactive; hERG protect: -9; Kir21 inh: 0.32; KCNK9 inh: inactive; KCNQ1 pot: inactive

What do the screens show for `Cc1noc(C)c1/C=N/Nc1ccccn1`?
KCNQ1 inh: inactive; KCNK3 block: inactive; hERG protect: 6.4*; Kir21 inh: -0.25; KCNK9 inh: inactive; KCNQ1 pot: inactive

What do the screens show for `CCC(=O)Nc1cc(OC)cc(OC)c1`?
KCNQ1 inh: inactive; KCNK3 block: inactive; hERG protect: -10; Kir21 inh: -1.7; KCNK9 inh: inactive; KCNQ1 pot: inactive

How did CN(C)CCCN(C(=O)c1ccc2c(c1)CCCC2)c1nc2ccc(F)cc2s1 do in these assays?
KCNQ1 inh: inactive; KCNK3 block: inactive; hERG protect: -21; Kir21 inh: -3.7; KCNK9 inh: inactive; KCNQ1 pot: inactive

What do the screens show for `COCCNC(=O)C(c1ccccc1)N(Cc1cccs1)C(=O)Cn1nnc2ccccc21` (stereo not drawn)?
KCNQ1 inh: inactive; KCNK3 block: inactive; hERG protect: 1; Kir21 inh: -0.17; KCNK9 inh: inactive; KCNQ1 pot: inactive

What do the screens show for `CCN(Cc1ccccc1)Cc1nc(CCc2ccccc2)no1`?
KCNQ1 inh: inactive; KCNK3 block: inactive; hERG protect: -15; Kir21 inh: 1.5; KCNK9 inh: inactive; KCNQ1 pot: inactive

How did COn1c(SCc2ccccc2)nc2ccccc2c1=O do in these assays?
KCNQ1 inh: inactive; KCNK3 block: inactive; hERG protect: -13; Kir21 inh: 0.24; KCNK9 inh: inactive; KCNQ1 pot: inactive

How did Cc1cc(Cl)ccc1OCC(=O)NNC(=O)C1CCN(c2ncnc3sc(C)c(C)c23)CC1 do in these assays?
KCNK3 block: -9.9*

What do the screens show for `CCN(Cc1ccccc1)c1ccc(/C=N/N=C(N)N)cc1`?
KCNQ1 inh: inactive; KCNK3 block: inactive; hERG protect: -41; Kir21 inh: -14*; KCNK9 inh: inactive; KCNQ1 pot: inactive

Results for O=C1CSC(c2ccccn2)N1c1ccc(Cl)c(Cl)c1 (stereo not drawn) ?
KCNQ1 inh: inactive; KCNK3 block: inactive; hERG protect: -9; Kir21 inh: 0.12; KCNK9 inh: -7.6*; KCNQ1 pot: inactive

How did O=C(NCC(=O)N1CCN(C(c2ccccc2)c2ccccc2)CC1)c1ccc(Br)o1 do in these assays?
KCNQ1 inh: inactive; KCNK3 block: inactive; hERG protect: -3; Kir21 inh: -0.85; KCNK9 inh: inactive; KCNQ1 pot: inactive

Results for CC(Sc1nnc2ccccn12)C(N)=O (stereo not drawn) ?
KCNQ1 inh: inactive; KCNK3 block: inactive; hERG protect: 5.0*; Kir21 inh: -0.69; KCNK9 inh: inactive; KCNQ1 pot: inactive

What do the screens show for `CC(C)CN=Cc1c(O)c([N+](=O)[O-])cc2oc3c(c12)CCCC3`?
KCNQ1 inh: inactive; KCNK3 block: inactive; hERG protect: -5; Kir21 inh: 1.2; KCNK9 inh: inactive; KCNQ1 pot: 15*

What do the screens show for `COc1ccc(CC2=CC(=O)c3ccccc3C2=O)cc1`?
KCNQ1 inh: 8*; KCNK3 block: inactive; hERG protect: -6; Kir21 inh: -2.6; KCNK9 inh: inactive; KCNQ1 pot: inactive

What do the screens show for `CCOc1cccc(OCCOCCOc2ccccc2C(C)=O)c1`?
KCNQ1 inh: inactive; KCNK3 block: inactive; hERG protect: -9; Kir21 inh: -1; KCNK9 inh: inactive; KCNQ1 pot: inactive

How did CN(CCOc1ccc(Cl)cc1)CC(O)c1ccccc1 (stereo not drawn) do in these assays?
KCNQ1 inh: inactive; KCNK3 block: inactive; hERG protect: -4; Kir21 inh: 0.02; KCNK9 inh: inactive; KCNQ1 pot: inactive

What do the screens show for `COc1ccc(NS(=O)(=O)c2ccc(-n3nnc4ccccc43)c([N+](=O)[O-])c2)cc1`?
KCNQ1 inh: inactive; KCNK3 block: inactive; hERG protect: -5; Kir21 inh: -0.63; KCNK9 inh: inactive; KCNQ1 pot: inactive

What do the screens show for `Cc1ccc(C(=O)NCC(=O)NC23CC4CC(CC(C4)C2)C3)cc1`?
KCNQ1 inh: inactive; KCNK3 block: inactive; hERG protect: -7; Kir21 inh: -0.08; KCNK9 inh: inactive; KCNQ1 pot: inactive

How did O=C(c1ccc(C(F)(F)F)cc1)N1CCC(=O)N(C(COCc2ccccc2)Cc2ccccc2)CC1 (stereo not drawn) do in these assays?
KCNQ1 inh: inactive; KCNK3 block: inactive; hERG protect: -8; Kir21 inh: -2; KCNK9 inh: inactive; KCNQ1 pot: inactive

What do the screens show for `O=C1c2ccccc2NC(c2ccc(O)c(O)c2)N1c1ccccc1Cl` (stereo not drawn)?
KCNQ1 inh: inactive; KCNK3 block: inactive; hERG protect: -8; Kir21 inh: 0.56; KCNK9 inh: inactive; KCNQ1 pot: inactive

What do the screens show for `C[C@@]12C(=O)N(c3cccc(F)c3)C(=O)N1[C@H](c1ccc(Cl)cc1)[C@@H]1C(=O)N(C3CCCCC3)C(=O)[C@@H]12`?
KCNQ1 inh: inactive; KCNK3 block: inactive; hERG protect: -9; Kir21 inh: -0.39; KCNK9 inh: inactive; KCNQ1 pot: inactive

How did CCOC(=O)c1c(-c2ccccc2)oc2ccc(O)c(CN3CCCC3)c12 do in these assays?
KCNQ1 inh: inactive; KCNK3 block: inactive; hERG protect: -17; Kir21 inh: -12*; KCNK9 inh: inactive; KCNQ1 pot: inactive

How did Cc1cc(/C=N/n2c(COc3ccccc3C)nc3ccccc3c2=O)c(O)c([N+](=O)[O-])c1 do in these assays?
KCNQ1 inh: 14*; KCNK3 block: inactive; hERG protect: -17; Kir21 inh: 1.7; KCNK9 inh: inactive; KCNQ1 pot: inactive

What do the screens show for `O=C(CNCCC1=CCCCC1)Nc1ccc(N2CCCCCC2)cc1`?
KCNQ1 inh: inactive; KCNK3 block: inactive; hERG protect: -21; Kir21 inh: -5.6*; KCNK9 inh: inactive; KCNQ1 pot: inactive
